Assay results published in ChEMBL document CHEMBL1123589, “Phenylpiperazine-based radiopharmaceuticals for brain imaging. 3. Synthesis and evaluation of radioiodinated 1-alkyl-4-phenylpiperazines” (J Med Chem, 1987).

Assays:
Conditions in all cases: in vivo
Rattus norvegicus [1] = assay: The biodistribution of the [125I]-labeled compound in rats after intravenous injection was evaluated in adrenal at 0.25 hrs; value ranges from 0.84-0.91 (ID.kg/g); format: ADME, organism-based
Method in brief: (§1)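 Male Sprague-Dawley rats (250–300 g) under ether anesthesia were given an iv injection of no-carrier-added 125I-labelled agent (10–15 μCi in 0.1 mL saline). The agent was iodinated with chloramine-T in acetate buffer and purified by C-18 HPLC. Groups of N = 3 were killed at 0.25, 1 and 4 h. Blood and tissues were weighed and γ-counted. Values are % ID·kg/g, mean (range).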

Rattus norvegicus [2] = assay: The biodistribution of the [125I]-labeled compound in rats after intravenous injection was evaluated in adrenal at 1.00 hrs; value ranges from 0.78-1.46 (ID.kg/g); format: ADME, organism-based; method in brief: as §1
Rattus norvegicus [3] = assay: The biodistribution of the [125I]-labeled compound in rats after intravenous injection was evaluated in adrenal at 4.00 hrs; value ranges from 1.09-1.22 (ID.kg/g); format: ADME, organism-based; method in brief: as §1
Rattus norvegicus [4] = assay: The biodistribution of the [125I]-labeled compound in rats after intravenous injection was evaluated in blood at 0.25 hrs (ID.kg/g); format: ADME, organism-based; method in brief: as §1
Rattus norvegicus [5] = assay: The biodistribution of the [125I]-labeled compound in rats after intravenous injection was evaluated in blood at 1.00 hrs (ID.kg/g); format: ADME, organism-based; method in brief: as §1
Rattus norvegicus [6] = assay: The biodistribution of the [125I]-labeled compound in rats after intravenous injection was evaluated in blood at 4.00 hrs (ID.kg/g); format: ADME, organism-based; method in brief: as §1
Rattus norvegicus [7] = assay: The biodistribution of the [125I]-labeled compound in rats after intravenous injection was evaluated in brain at 0.25 hrs; value ranges from 0.10-0.16 (ID.kg/g); format: ADME, organism-based; method in brief: as §1
Rattus norvegicus [8] = assay: The biodistribution of the [125I]-labeled compound in rats after intravenous injection was evaluated in heart at 0.25 hrs (ID.kg/g); format: ADME, organism-based; method in brief: as §1
Rattus norvegicus [9] = assay: The biodistribution of the [125I]-labeled compound in rats after intravenous injection was evaluated in heart at 1.00 hrs; value ranges from 0.14-0.18 (ID.kg/g); format: ADME, organism-based
Method in brief: (§2)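 Male Sprague-Dawley rats (250–300 g), under ether anesthesia, given 10–15 μCi of the NCA ¹²⁵I-labeled agent iv in 0.1 mL saline. Groups of N = 3 were killed at 0.25, 1 or 4 h. Blood and tissues were removed, weighed and counted in a γ-well scintillation counter. Values are mean % ID·kg/g (range).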

Rattus norvegicus [10] = assay: The biodistribution of the [125I]-labeled compound in rats after intravenous injection was evaluated in lung at 4.00 hrs; value ranges from 0.53-0.59 (ID.kg/g); format: ADME, organism-based
Method in brief: (§3)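 Male Sprague-Dawley rats (250–300 g) under ether anesthesia given iv 0.1 mL saline containing 10–15 μCi of NCA ¹²⁵I-labeled agent (chloramine-T iodination, HPLC-purified). Groups of 3 killed at 0.25, 1 and 4 h. Blood and tissues excised, weighed and γ-counted. Values are mean (range) of % injected dose × body mass (kg) per gram of tissue.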

Rattus norvegicus [11] = assay: The biodistribution of the [125I]-labeled compound in rats after intravenous injection was evaluated in muscle at 0.25 hrs (ID.kg/g); format: ADME, organism-based, Muscle tissue; method in brief: as §3
Rattus norvegicus [12] = assay: The biodistribution of the [125I]-labeled compound in rats after intravenous injection was evaluated in muscle at 4.00 hrs (ID.kg/g); format: ADME, organism-based, Muscle tissue; method in brief: as §3
Rattus norvegicus [13] = assay: The biodistribution of the [125I]-labeled compound in rats after intravenous injection was evaluated in thyroid at 1.00 hrs; value ranges from 1.41-1.72 (ID.kg/g); format: ADME, organism-based, Thyroid gland; method in brief: as §3
Rattus norvegicus [14] = assay: The biodistribution of the [125I]-labeled compound in rats after intravenous injection was evaluated in thyroid at 4.00 hrs; value ranges from 2.64-2.80 (ID.kg/g); format: ADME, organism-based, Thyroid gland; method in brief: as §3
Rattus norvegicus [15] = assay: The biodistribution of the [125I]-labeled compound in rats after intravenous injection was evaluated in thyroid at 0.25 hrs; value ranges from 1.44-2.04 (ID.kg/g); format: ADME, organism-based, Thyroid gland; method in brief: as §3
Rattus norvegicus [16] = assay: The biodistribution of the [125I]-labeled compound in rats after intravenous injection was evaluated in fat at 0.25 hr (ID. kg/g); format: ADME, organism-based, Adipose tissue; method in brief: as §1
Rattus norvegicus [17] = assay: The biodistribution of the [125I]-labeled compound in rats after intravenous injection was evaluated in fat at 1.00 hrs (ID.kg/g); format: ADME, organism-based, Adipose tissue; method in brief: as §1
Rattus norvegicus [18] = assay: The biodistribution of the [125I]-labeled compound in rats after intravenous injection was evaluated in brain at 1.00 hrs; value ranges from 0.08-0.10 (ID.kg/g); format: ADME, organism-based; method in brief: as §1
Rattus norvegicus [19] = assay: The biodistribution of the [125I]-labeled compound in rats after intravenous injection was evaluated in brain at 4.00 hrs (ID.kg/g); format: ADME, organism-based; method in brief: as §1
Rattus norvegicus [20] = assay: The biodistribution of the [125I]-labeled compound in rats after intravenous injection was evaluated in fat at 4.00 hrs; value ranges from 0.02-0.04 (ID.kg/g); format: ADME, organism-based, Adipose tissue; method in brief: as §1
Rattus norvegicus [21] = assay: The biodistribution of the [125I]-labeled compound in rats after intravenous injection was evaluated in kidney at 1.00 hrs; value ranges from 0.35-0.42 (ID.kg/g); format: ADME, organism-based; method in brief: as §2
Rattus norvegicus [22] = assay: The biodistribution of the [125I]-labeled compound in rats after intravenous injection was evaluated in kidney at 4.00 hrs; value ranges from. 28-0.30(ID.kg/g); format: ADME, organism-based; method in brief: as §2
Rattus norvegicus [23] = assay: The biodistribution of the [125I]-labeled compound in rats after intravenous injection was evaluated in liver at 0.25 hr; value ranges from; value ranges from 0.45-0.60 (ID.kg/g); format: ADME, organism-based; method in brief: as §2
Rattus norvegicus [24] = assay: The biodistribution of the [125I]-labeled compound in rats after intravenous injection was evaluated in liver at 1.00 hr 0.46-0.90 (ID.kg/g); format: ADME, organism-based; method in brief: as §2
Rattus norvegicus [25] = assay: The biodistribution of the [125I]-labeled compound in rats after intravenous injection was evaluated in liver at 4.00 hrs (ID.kg/g); format: ADME, organism-based; method in brief: as §2
Rattus norvegicus [26] = assay: The biodistribution of the [125I]-labeled compound in rats after intravenous injection was evaluated in lung at 0.25 hrs; value ranges from 1.0-1.14 (ID.kg/g); format: ADME, organism-based; method in brief: as §2
Rattus norvegicus [27] = assay: The biodistribution of the [125I]-labeled compound in rats after intravenous injection was evaluated in lung at 1.00 hrs; value ranges from 0.65-0.85 (ID.kg/g); format: ADME, organism-based; method in brief: as §2
Rattus norvegicus [28] = assay: The biodistribution of the [125I]-labeled compound in rats after intravenous injection was evaluated in kidney at 0.25 hr; value ranges from 0.35-0.39 (ID.kg/g); format: ADME, organism-based; method in brief: as §2
Rattus norvegicus [29] = assay: The biodistribution of the [125I]-labeled compound in rats after intravenous injection was evaluated in heart at 4.00 hrs; value ranges from 0.11-0.13 (ID.kg/g); format: ADME, organism-based; method in brief: as §2
Rattus norvegicus [30] = assay: The biodistribution of the [125I]-labeled compound in rats after intravenous injection was evaluated in muscle at 1.00 hrs (ID.kg/g); format: ADME, organism-based, Muscle tissue; method in brief: as §3

CCCCCCN1CCN(c2ccc(I)cc2)CC1
Biodistribution (Rattus norvegicus [1]): 0.91%
Biodistribution (Rattus norvegicus [2]): 1.46%
Biodistribution (Rattus norvegicus [3]): 1.22%
Biodistribution (Rattus norvegicus [4]): 0.01 % ID·kg/g
Biodistribution (Rattus norvegicus [5]): 0.01 % ID·kg/g
Biodistribution (Rattus norvegicus [6]): 0.01 % ID·kg/g
Biodistribution (Rattus norvegicus [7]): 0.16%
Biodistribution (Rattus norvegicus [8]): 0.24%
Biodistribution (Rattus norvegicus [9]): 0.18%
Biodistribution (Rattus norvegicus [10]): 0.59%
Biodistribution (Rattus norvegicus [11]): 0.03 % ID·kg/g
Biodistribution (Rattus norvegicus [12]): 0.02 %ID·kg/g
Biodistribution (Rattus norvegicus [13]): 1.72%
Biodistribution (Rattus norvegicus [14]): 2.8%
Biodistribution (Rattus norvegicus [15]): 2.04%
Biodistribution (Rattus norvegicus [16]): 0.01 % ID·kg/g
Biodistribution (Rattus norvegicus [17]): 0.02 % ID·kg/g
Biodistribution (Rattus norvegicus [18]): 0.1%
Biodistribution (Rattus norvegicus [19]): 0.09%
Biodistribution (Rattus norvegicus [20]): 0.04%
Biodistribution (Rattus norvegicus [21]): 0.42%
Biodistribution (Rattus norvegicus [22]): 0.3%
Biodistribution (Rattus norvegicus [23]): 0.6%
Biodistribution (Rattus norvegicus [24]): 0.9%
Biodistribution (Rattus norvegicus [25]): 0.78%
Biodistribution (Rattus norvegicus [26]): 1.14%
Biodistribution (Rattus norvegicus [27]): 0.85%
Biodistribution (Rattus norvegicus [28]): 0.39%
Biodistribution (Rattus norvegicus [29]): 0.13%
Biodistribution (Rattus norvegicus [30]): 0.02 %ID·kg/g
